According to ChEMBL document CHEMBL1132728, “Inhibition of Escherichia coli glucosamine synthetase by novel electrophilic analogues of glutamine--comparison with 6-diazo-5-oxo-norleucine” (Bioorg Med Chem Lett, 2000):
Each block holds one molecule with its values, some of them ahead of it.

Legend:
[1] = Steady-state inactivation rate constant for inactivation of Escherichia coli glucosamine synthetase was determined
Procedure, shortened: (§1)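 E. coli glucosamine synthetase was preincubated 15 min at 37 °C in 100 mM potassium phosphate, pH 7.5, with 10 mM fructose-6-phosphate and 50 mM KCl, then inhibitor was added. Timed aliquots were diluted 40-fold into the same buffer with 6 mM L-glutamine, and residual activity was read by colorimetric glutamate assay. The ln(residual activity)-versus-time plot gave t1/2, and kobs = ln2/t1/2. kobs versus [I] was fitted by Kitz–Wilson to give k+2 and Ki.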

Escherichia coli [2] = test: Limiting rate constant for inactivation of Escherichia coli glucosamine synthetase was determined; procedure, shortened: as §1
[3] = Second order rate constant ([…]) was determined; procedure, shortened: as §1
[4] = Second order rate constant ([…]) with Escherichia coli glucosamine synthetase; procedure, shortened: as §1
[5] = Second order rate constant ([…]) was determined; No inhibition at 200 uM
[6] = Steady-state inactivation rate constant for inactivation of Escherichia coli glucosamine synthetase was determined; No inhibition at 200 uM
Escherichia coli [7] = test: Limiting rate constant for inactivation of Escherichia coli glucosamine synthetase was determined; No inhibition at 200 uM

K+2 (Escherichia coli [2]): 0.12 min⁻¹
K+2/Ki [3]: 5330 M⁻¹ s⁻¹
SMILES: C[S+](C)CC(=O)CC[C@H](N)C(=O)O
Ki [1]: 370 nM

SMILES: [N-]=[N+]=CC(=O)CC[C@H](N)C(=O)O [6-DIAZO-5-OXO-L-NORLEUCINE]
Ki [1]: 9500 nM
K+2 (Escherichia coli [2]): 0.7 min⁻¹
K+2/Ki [4]: 1170 M⁻¹ s⁻¹

SMILES: N#CCC[C@H](N)C(=O)O
K+2/Ki [5]: No inhibition
Ki [6]: No inhibition
K+2 (Escherichia coli [7]): No inhibition

SMILES: CC(=[N+]=[N-])C(=O)CC[C@H](N)C(=O)O
Ki [1]: 1100 nM
K+2 (Escherichia coli [2]): 0.02 min⁻¹
K+2/Ki [3]: 333 M⁻¹ s⁻¹

SMILES: N[C@@H](CCC(=O)CBr)C(=O)O
Ki [1]: 2700 nM
K+2 (Escherichia coli [2]): 0.4 min⁻¹
K+2/Ki [3]: 2500 M⁻¹ s⁻¹

SMILES: N[C@@H](CCC(=O)CCl)C(=O)O
Ki [1]: 62500 nM
K+2 (Escherichia coli [2]): 0.19 min⁻¹
K+2/Ki [3]: 50 M⁻¹ s⁻¹
